Experimental data collected from several papers.
Compare with care: the assays were run in different laboratories.
Organism: Plasmodium falciparum
Effect on: parasite growth

CO[C@H]1/C=C/O[C@@]2(C)Oc3c(C)c(O)c4c(O)c(c(/C=N/N5CCN(C6CCCC6)CC5)c(O)c4c3C2=O)NC(=O)/C(C)=C\C=C\[C@H](C)[C@H](O)[C@@H](C)[C@@H](O)[C@@H](C)[C@H](OC(C)=O)[C@@H]1C
IC50 (NF54; blood stage): 240 nM

COc1cc(/C=C/C(=O)C(=Cc2ccc(O)cc2)C(=O)/C=C/c2ccc(O)c(OC)c2)ccc1O
EC50 (3D7; blood stage): 4350 nM

COC1=CC(c2ccc[nH]2)=N/C1=C\c1cc(Cc2ccc(OC(F)(F)F)cc2)c(C)[nH]1
IC50 (SYBR Green; D6; 72 h, blood stage): 3.17 nM

CCN(c1ccc(C)cc1)c1ccc(NC(=O)CN(C)c2ccccc2N2CCCC2=O)cc1
EC50 (3D7; 72 h, blood stage): 19 nM

CCN(CC)CCCC(C)Nc1ccnc2cc(Cl)ccc12 (stereo not drawn)
EC50 (3D7; blood stage): 8 nM

CCC1=C(CC)/C(=C/c2[nH]c(Cc3ccc(OC(F)(F)F)cc3)cc2Cc2ccc(OC(F)(F)F)cc2)N=C1c1ccc[nH]1
IC50 (SYBR Green; D6; 72 h, blood stage): 2040 nM

CCN(CC)CCOc1ccc2c(c1)C(=O)c1cc(OCCN(CC)CC)ccc1-2
IC50 (NF54; blood stage): 647 nM

COC1=C(OC)/C(=C/c2cc(-c3ccc(OC(F)(F)F)cc3)c(C)[nH]2)N=C1c1ccc[nH]1
IC50 (SYBR Green; D6; 72 h, blood stage): 521 nM

CC(C)N(c1ccc(C#N)cc1)c1ccc(NC(=O)CN(C)c2ccccc2N2CCCC2=O)c(F)c1
EC50 (3D7; 72 h, blood stage): 44 nM

Cn1cc(-c2ccc3ccn(CC(=O)Nc4ccccc4Cl)c3c2)c(C(F)(F)F)n1
EC50 (3D7; 72 h, blood stage): 46 nM

COC1=CC(c2ccc[nH]2)=N/C1=C\c1[nH]c(-c2ccc(OC)cc2)cc1-c1ccc(OC)cc1
IC50 (SYBR Green; D6; 72 h, blood stage): 31.2 nM

Cc1ccc(N(C)c2ccc(NC(=O)CN(C)c3ccccc3N3CCCC3=O)cc2)nc1
EC50 (3D7; 72 h, blood stage): 4000 nM

CC1=C(C)/C(=C/c2[nH]c(Cc3ccc(Cl)cc3)cc2Cc2ccc(Cl)cc2)N=C1c1ccc[nH]1
IC50 (SYBR Green; D6; 72 h, blood stage): > 2500 nM

CCc1nnc(-c2ccc3ccn(CC(=O)Nc4cc(OC)c(OC)c(OC)c4)c3c2)o1
EC50 (DD2; 72 h, blood stage): 194 nM

COc1cc(/C=C2\CCC/C(=C\c3ccc(O)c(OC)c3)C2=O)ccc1O
EC50 (3D7; blood stage): 200 nM

O=C(CNc1ccccc1N1CCCC1=O)Nc1ccc(Oc2ccccc2)cc1
EC50 (3D7; 72 h, blood stage): > 10000 nM

COC1=C(OC)/C(=C/c2[nH]c(Cc3ccc(OC(F)(F)F)cc3)cc2Cc2ccc(OC(F)(F)F)cc2)N=C1c1ccc[nH]1
IC50 (SYBR Green; D6; 72 h, blood stage): 85.9 nM

Cc1ccc(N(c2ccc(NC(=O)CN(C)c3ccccc3N3CCCC3=O)cc2)C(C)C)cc1
EC50 (3D7; 72 h, blood stage): 5 nM

CCC1=C(CC)/C(=C/c2cc(-c3ccc(OC(F)(F)F)cc3)c(C)[nH]2)N=C1c1ccc[nH]1
IC50 (SYBR Green; D6; 72 h, blood stage): > 2500 nM

Cc1ccc(Oc2ccc(NC(=O)CNc3ccccc3N3CCCCC3=O)cc2)cc1
EC50 (3D7; 72 h, blood stage): 2500 nM

COc1cc(NC(C)CCCN)c2ncccc2c1 (stereo not drawn)
inhibition (100 µM, gametocyte): 100%

CC(C)N(c1ccc(NC(=O)CN(C)c2ccccc2N2CCCC2=O)cc1)c1ccc(Cl)c(F)c1
EC50 (3D7; 72 h, blood stage): 39 nM

COc1cc(/C=C/c2cc(/C=C/c3ccc(O)c(OC)c3)n(-c3cccc([N+](=O)[O-])c3)n2)ccc1O
EC50 (3D7; blood stage): 820 nM

Cc1nnc(-c2ccc3ccn(CC(=O)Nc4cccnc4)c3c2)o1
EC50 (3D7; 72 h, blood stage): 4250 to 4780 nM

Cc1ccc(Oc2ccc(NC(=O)COc3ccccc3N3CCCC3=O)cc2)cc1
EC50 (3D7; 72 h, blood stage): 1570 nM

COC1=CC(c2ccc[nH]2)=N/C1=C\c1cc(Cc2ccc(OC)cc2)c(-c2ccc(OC)cc2)[nH]1
IC50 (SYBR Green; D6; 72 h, blood stage): 89 nM

CNCC[C@H](Oc1cccc2ccccc12)c1cccs1
IC50 (NF54; blood stage): 706 nM

COc1cc(/C=C/C(=O)C(=Cc2cccc(O)c2)C(=O)/C=C/c2ccc(O)c(OC)c2)ccc1O
EC50 (3D7; blood stage): 1150 nM

C[C@H]1Cc2c([nH]c3cc(Cl)c(F)cc23)[C@@]2(N1)C(=O)Nc1ccc(Cl)cc12
EC50 (DD2; 72 h, blood stage): 0.7 nM

N=C(N)N/N=C/c1c(Cl)cccc1Cl
IC50 (SYBR Green; 3D7; blood stage): 39.8 nM
